How the values were obtained:
[1] = Cytotoxicity against human CNE2 cells after 72 hrs ny MTT assay; assay type: functional, cell-based; details: CNE-2, 72 h
Outline: (§1)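 Cells grown in RPMI 1640 with 10% fetal calf serum and seeded at 2 × 10^4/mL. They were held 12 h at 37 °C in 5% CO2, then exposed to compound for 3 days at 37 °C. MTT formazan was dissolved and absorbance read at 570 nm. IC50 is the concentration giving 50% growth inhibition versus untreated controls. At least 3 independent experiments.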

KB = assay: Cytotoxicity against human KB cells after 72 hrs ny MTT assay; assay type: functional, cell-based; outline: as §1

COP(=O)(OC)C(NC(=O)COc1ccc(Cl)cc1Cl)c1ccccc1 (centres undefined)
IC50 [1]: > 50 µM
IC50 (KB): > 50 µM

COP(=O)(OC)C(NC(=O)COc1ccc(Cl)cc1Cl)c1ccc(C)cc1 (centres undefined)
IC50 [1]: > 50 µM
IC50 (KB): > 50 µM

COP(=O)(OC)C(NC(=O)COc1ccc(Cl)c(C)c1)c1ccc(C)cc1 (centres undefined)
IC50 [1]: > 50 µM
IC50 (KB): > 50 µM

COc1ccc(C(NC(=O)COc2cccc(C)c2C)P(=O)(OC)OC)cc1 (centres undefined)
IC50 [1]: > 50 µM
IC50 (KB): > 50 µM

COc1ccc(C(NC(=O)COc2ccc(Cl)cc2Cl)P(=O)(OC)OC)cc1 (centres undefined)
IC50 [1]: > 50 µM
IC50 (KB): > 50 µM

CCOP(=O)(OCC)C(NC(=O)COc1ccc(Cl)cc1Cl)c1ccc(OC)cc1 (centres undefined)
IC50 [1]: > 50 µM
IC50 (KB): > 50 µM

CCOP(=O)(OCC)C(NC(=O)COc1ccc(Cl)cc1)c1ccc(OC)cc1 (centres undefined)
IC50 [1]: > 50 µM
IC50 (KB): > 50 µM

CCOP(=O)(OCC)C(NC(=O)COc1cccc(C(F)(F)F)c1)c1ccc(OC)cc1 (centres undefined)
IC50 [1]: > 50 µM
IC50 (KB): > 50 µM

CCOP(=O)(OCC)C(NC(=O)COc1ccc([N+](=O)[O-])cc1)c1ccc(OC)cc1 (centres undefined)
IC50 [1]: > 50 µM
IC50 (KB): > 50 µM

CCOP(=O)(OCC)C(NC(=O)COc1ccc(Cl)cc1C)c1ccc(OC)cc1 (centres undefined)
IC50 [1]: > 50 µM
IC50 (KB): > 50 µM

CCCOP(=O)(OCCC)C(NC(=O)COc1ccc(Cl)cc1Cl)c1ccccc1 (centres undefined)
IC50 [1]: 26 µM
IC50 (KB): 16 µM

CCCOP(=O)(OCCC)C(NC(=O)COc1ccc(Cl)cc1)c1ccccc1 (centres undefined)
IC50 [1]: 42.9 µM
IC50 (KB): 23 µM

CCCOP(=O)(OCCC)C(NC(=O)COc1cccc(C(F)(F)F)c1)c1ccccc1 (centres undefined)
IC50 [1]: 41.8 µM
IC50 (KB): 21.6 µM

CCCOP(=O)(OCCC)C(NC(=O)COc1ccc(Cl)cc1Cl)c1ccc(OC)cc1 (centres undefined)
IC50 [1]: 27.2 µM
IC50 (KB): 17.4 µM

CCCOP(=O)(OCCC)C(NC(=O)COc1cccc(C(F)(F)F)c1)c1ccc(OC)cc1 (centres undefined)
IC50 [1]: 38.5 µM
IC50 (KB): 19.8 µM

CCCCOP(=O)(OCCCC)C(NC(=O)COc1cccc(C)c1C)c1ccccc1 (centres undefined)
IC50 [1]: 25.1 µM
IC50 (KB): 18.2 µM

CCCCOP(=O)(OCCCC)C(NC(=O)COc1ccccc1Cl)c1ccccc1 (centres undefined)
IC50 [1]: 11.4 µM
IC50 (KB): 15.8 µM

CCCCOP(=O)(OCCCC)C(NC(=O)COc1ccc(Cl)cc1Cl)c1ccccc1 (centres undefined)
IC50 [1]: 13.8 µM
IC50 (KB): 17.8 µM

CCCCOP(=O)(OCCCC)C(NC(=O)COc1ccc(Cl)cc1C)c1ccccc1 (centres undefined)
IC50 [1]: 19.9 µM
IC50 (KB): 12.3 µM

CCCCOP(=O)(OCCCC)C(NC(=O)COc1ccc(Cl)c(C)c1)c1ccccc1 (centres undefined)
IC50 [1]: 43 µM
IC50 (KB): 18.1 µM

CCCCOP(=O)(OCCCC)C(NC(=O)COc1cc(Cl)c(Cl)cc1Cl)c1ccccc1 (centres undefined)
IC50 [1]: > 50 µM
IC50 (KB): 15.9 µM

CCCCOP(=O)(OCCCC)C(NC(=O)COc1ccc(OC)cc1)c1ccccc1 (centres undefined)
IC50 [1]: 41.2 µM
IC50 (KB): 25.5 µM

CCCCOP(=O)(OCCCC)C(NC(=O)COc1ccc(F)cc1Cl)c1ccccc1 (centres undefined)
IC50 [1]: 13.1 µM
IC50 (KB): 12.3 µM

CCCCOP(=O)(OCCCC)C(NC(=O)COc1cccc(C)c1C)c1ccc(OC)cc1 (centres undefined)
IC50 [1]: 20.7 µM
IC50 (KB): 7.1 µM

CCCCOP(=O)(OCCCC)C(NC(=O)COc1ccccc1Cl)c1ccc(OC)cc1 (centres undefined)
IC50 [1]: 13.4 µM
IC50 (KB): 14.5 µM

CCCCOP(=O)(OCCCC)C(NC(=O)COc1ccc(C(C)(C)C)cc1)c1ccc(OC)cc1 (centres undefined)
IC50 [1]: 31.1 µM
IC50 (KB): 13.3 µM

O=c1[nH]cc(F)c(=O)[nH]1 [FLUOROURACIL]
IC50 [1]: 13.5 µM
IC50 (KB): 9 µM
